Laboratory results taken from ChEMBL document CHEMBL3400020, “2'-Hydroxy flavanone derivatives as an inhibitors of pro-inflammatory mediators: Experimental and molecular docking studies” (Bioorg Med Chem Lett, 2015).

Key:
[1] = test system: RAW264.7; assay: Inhibition of IL-1beta production in mouse RAW264.7 cells at 30 uM incubated for 12 hrs by sandwich immunoassay; format: functional; details: RAW264.7, 12 h
Summary of the method: (§1)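 In RAW 264.7 and J774A.1 macrophages, TNF-α and IL-1β were quantified. Single-point data are % inhibition at 30 µM; otherwise IC50 in µM. Values are from three separate experiments, each in triplicate.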

[2] = test system: RAW264.7; assay: Inhibition of LPS-induced nitric oxide production in mouse RAW264.7 cells pre-incubated for 1 hr followed by LPS stimulation for 24 hrs by Griess reagent based assay; format: functional, cell-based
Summary of the method: (§2)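 RAW 264.7 and J774A.1 cells handled in parallel. Viability was read at 50 µM alongside the LPS-stimulated NO (Griess) assay. Values are from three independent experiments, each run in triplicate.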

[3] = test system: J774.A1; assay: Inhibition of TNFalpha production in mouse J774A.1 cells at 30 uM incubated for 6 hrs by sandwich immunoassay; format: functional; details: J774.A1, 6 h; summary of the method: as §1
[4] = Cytotoxicity against mouse J774A.1 cells assessed as cell viability at 50 uM after 24 hrs by MTT assay; format: cell-based, J774.A1; details: read-out: Activity; summary of the method: as §2
[5] = test system: RAW264.7; assay: Inhibition of TNFalpha production in mouse RAW264.7 cells at 30 uM incubated for 6 hrs by sandwich immunoassay; format: functional; details: RAW264.7, 6 h; summary of the method: as §1
[6] = test system: J774.A1; assay: Inhibition of IL-1beta production in mouse J774A.1 cells at 30 uM incubated for 12 hrs by sandwich immunoassay; format: functional; details: J774.A1, 12 h; summary of the method: as §1
[7] = Cytotoxicity against mouse RAW264.7 cells assessed as cell viability at 50 uM after 24 hrs by MTT assay; format: cell-based; details: read-out: Activity; summary of the method: as §2
[8] = test system: J774.A1; assay: Inhibition of LPS-induced nitric oxide production in mouse J774A.1 cells pre-incubated for 1 hr followed by LPS stimulation for 24 hrs by Griess reagent based assay; format: functional, cell-based; summary of the method: as §2
[9] = test system: J774.A1; assay: Inhibition of IL-1beta production in mouse J774A.1 cells incubated for 12 hrs by sandwich immunoassay; format: functional, cell-based; details: J774.A1, 12 h; summary of the method: as §1
[10] = test system: Rattus norvegicus; assay: Antiinflammatory activity in Sprague-Dawley rat assessed as inhibition of LPS-induced TNFalpha production at 150 umol/kg, po pre-administered at interval of 12 hrs followed by LPS-stimulation 2 hrs after final dose and measured 2 hrs post LPS challenge by ELISA method; format: functional
[11] = test system: J774.A1; assay: Inhibition of TNFalpha production in mouse J774A.1 cells incubated for 6 hrs by sandwich immunoassay; format: functional, cell-based; details: J774.A1, 6 h; summary of the method: as §1
[12] = test system: Rattus norvegicus; assay: Antiinflammatory activity in Sprague-Dawley rat assessed as inhibition of carrageenan-induced paw edema at 150 umol/kg, po administered 1 hr before carrageenan injection and measured 5 hrs post carrageenan challenge
[13] = test system: Rattus norvegicus; assay: Antiinflammatory activity in Sprague-Dawley rat assessed as inhibition of carrageenan-induced paw edema at 150 umol/kg, po administered 1 hr before carrageenan injection and measured 3 hrs post carrageenan challenge
[14] = test system: RAW264.7; assay: Inhibition of IL-1beta production in mouse RAW264.7 cells incubated for 12 hrs by sandwich immunoassay; format: functional, cell-based; details: RAW264.7, 12 h; summary of the method: as §1
[15] = test system: Rattus norvegicus; assay: Antiinflammatory activity in Sprague-Dawley rat assessed as inhibition of LPS-induced IL-1beta production at 150 umol/kg, po pre-administered at interval of 12 hrs followed by LPS-stimulation 6 hrs after final dose and measured 2 hrs post LPS challenge by ELISA method; format: functional
[16] = test system: RAW264.7; assay: Inhibition of TNFalpha production in mouse RAW264.7 cells incubated for 6 hrs by sandwich immunoassay; format: functional, cell-based; details: RAW264.7, 6 h; summary of the method: as §1

For `CC(C)COc1ccccc1C1CC(=O)c2ccccc2O1` (stereo unspecified), the inhibition at 30 µM [1] was 30.4%, the IC50 [2] was 36.7 µM and the inhibition at 30 µM [3] was 33.2%. For the same compound, the viability at 24 h, 50 µM [4] was 84.5%, the inhibition at 30 µM [5] was 36.7% and the inhibition at 30 µM [6] was 33.5%. The viability at 24 h, 50 µM [7] was 83.3% and the IC50 [8] was 33.2 µM.
In the case of `CCOc1ccccc1C1CC(=O)c2ccccc2O1` (stereo unspecified), the inhibition at 30 µM [1] is reported as 29.6%, the IC50 [2] is reported as 38.5 µM and the inhibition at 30 µM [3] is reported as 38.8%. The viability at 24 h, 50 µM [4] was 92.7%, the inhibition at 30 µM [5] was 38.5% and the inhibition at 30 µM [6] was 27.7%. The viability at 24 h, 50 µM [7] was 82.6% and the IC50 [8] was 38.8 µM.
For `CC(C)=CCOc1ccccc1C1CC(=O)c2ccccc2O1` (stereo unspecified), the inhibition at 30 µM [1] was 41.8%, the IC50 [2] was 32.7 µM and the inhibition at 30 µM [3] was 31.7%. The viability at 24 h, 50 µM [4] was 92.3%, the inhibition at 30 µM [5] was 41.7% and the inhibition at 30 µM [6] was 40.3%. For the same compound, the viability at 24 h, 50 µM [7] was 94.8% and the IC50 [8] was 34.3 µM.
Compound `C=CCOc1ccccc1C1CC(=O)c2ccccc2O1` (stereo unspecified) has an inhibition at 30 µM [1] of 49.3%, an IC50 [2] of 37.8 µM and an inhibition at 30 µM [3] of 38.6%. For the same compound, the viability at 24 h, 50 µM [4] was 84%, the inhibition at 30 µM [5] was 47.8% and the inhibition at 30 µM [6] was 47%. For the same compound, the viability at 24 h, 50 µM [7] was 89.3% and the IC50 [8] was 38.6 µM.
`COCOc1ccccc1C1CC(=O)c2ccccc2O1` (stereo unspecified) gave an inhibition at 30 µM [1] of 35.2%, an IC50 [2] of 32.6 µM and an inhibition at 30 µM [3] of 45.2%. It also gave a viability at 24 h, 50 µM [4] of 99.4%, an inhibition at 30 µM [5] of 48.6% and an inhibition at 30 µM [6] of 33.3%. The viability at 24 h, 50 µM [7] was 92.2% and the IC50 [8] was 35.2 µM.
`CC(C)c1ccc(COc2ccccc2C2CC(=O)c3ccccc3O2)cc1` (stereo unspecified) showed an IC50 [9] of 23.1 µM, an inhibition at 30 µM [1] of 91.5% and an IC50 [2] of 27.1 µM. It also gave an inhibition at 30 µM [3] of 78.6%, an inhibition in vivo at 150 µmol/kg [10] of 30.3% and an IC50 [11] of 23.2 µM. The inhibition in vivo at 150 µmol/kg [12] was 32.3%, the inhibition in vivo at 150 µmol/kg [13] was 18% and the viability at 24 h, 50 µM [4] was 99.7%. It also gave an inhibition at 30 µM [5] of 80.6%, an IC50 [14] of 25.1 µM and an inhibition in vivo at 150 µmol/kg [15] of 24.6%. The inhibition at 30 µM [6] was 91.7%, the viability at 24 h, 50 µM [7] was 92.5% and the IC50 [8] was 28.6 µM. It also gave an IC50 [16] of 23.7 µM.
Compound `CC(C)Cc1ccc(C(C)C(=O)O)cc1` (stereo unspecified) [IBUPROFEN] has an inhibition in vivo at 150 µmol/kg [12] of 41.4% and an inhibition in vivo at 150 µmol/kg [13] of 30.5%.
Work on `CCCCOc1ccccc1C1CC(=O)c2ccccc2O1` (stereo unspecified) yielded an inhibition at 30 µM [1] of 19.3%, an IC50 [2] of 48.7 µM and an inhibition at 30 µM [3] of 47.7%. The viability at 24 h, 50 µM [4] was 95.5%, the inhibition at 30 µM [5] was 48.7% and the inhibition at 30 µM [6] was 42.5%. It also gave a viability at 24 h, 50 µM [7] of 78.3% and an IC50 [8] of 47.7 µM.
